Experiments:
[1] = tested on: Akt, p42/44 MAPK and ERα phosphorylation; experiment: Immunoblot of phosphorylation in TAM-R MCF-7 and T47D cells; type: cell-based, human; conditions: tamoxifen alone or tamoxifen and E2
Summary of the method: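 Proteins separated, blotted to nitrocellulose, blocked 1 h, probed, then HRP secondary 1 h and ECL. Akt, p42/44 MAPK and ERα phosphorylation quantified by densitometry; experiments repeated more than three times in triplicate.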

BIG3 expression = BIG3 expression in MCF-7 cells; type: cell-based, human
MCF-7 cells = experiment: Cell cycle assay by flow cytometry, MCF-7; type: cell-based, human; conditions: MCF-7, 24 h
[2] = tested on: ERα (S104/S106, S118, S167, S305 and Y537); experiment: Immunoblot of ERα phosphorylation; type: cell-based, human; conditions: MCF-7 and KPL-3C cells, at least 24 h
Summary of the method: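 Blots were on nitrocellulose with HRP secondary and ECL detection. Site-specific ERα phosphorylation was quantified by densitometry and expressed as fold over untreated cells at 0 h. Mean±s.e.m.; experiments were run more than three times in triplicate.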

[3] = tested on: ERE motif within intron 1 of the BIG3 gene; experiment: Luciferase assay, intronic ERE of BIG3; type: cell-based, human; conditions: MCF-7
[4] = tested on: ERE within intron 1 of the BIG3 gene; experiment: ChIP on intronic ERE of BIG3; type: cell-based, human; conditions: MCF-7
p42/44 MAPK (T202/Y204) = experiment: Immunoblot of p42/44 MAPK; type: cell-based, human; conditions: MCF-7 and KPL-3C cells, E2-stimulated
Summary of the method: (§1)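 Blots were run on nitrocellulose, blocked in 4% BlockAce for 1 h, probed with HRP secondary for 1 h and developed by ECL. Phospho-levels were quantified by densitometry. Representative of four independent experiments.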

[5] = tested on: ERα / PHB2 chromatin-remodelling complexes; experiment: Co-immunoprecipitation of chromatin-remodelling complexes in nuclear fractions; type: cell-based, human; conditions: MCF-7 and KPL-3C cells, 24 h, E2 present
Summary of the method: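 Lysed in 0.1% NP-40 buffer, precleared with normal IgG/Protein G Sepharose 3 h at 4 °C, then incubated with anti-ERα or anti-PHB2 (5 μg) 12 h at 4 °C. Complexes captured on Protein G 1 h, washed three times, resolved by SDS–PAGE and immunoblotted.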

[6] = tested on: MCF-7 xenograft in BALB/c nude mice; experiment: MCF-7 orthotopic xenograft tumour growth; type: in vivo, mouse; conditions: daily 6 μg per day E2, MCF-7
Akt (S473) = experiment: Immunoblot of Akt; type: cell-based, human; conditions: MCF-7 and KPL-3C cells, E2-stimulated
Summary of the method: as §1

Row | SMILES | phosphorylation of Akt, p42/44 MAPK and ERα in TAM-R cells [1] | BIG3 expression after tamoxifen (BIG3 expression; real-time PCR and immunoblot) | apoptotic (sub-G1) cell population (MCF-7 cells) [%] | cell cycle distribution (MCF-7 cells) | ERα phosphorylation at five sites [2] | BIG3 expression after E2 (BIG3 expression) | luciferase activity, intronic ERE from BIG3 [3] | recruitment to intronic ERE of BIG3 [4] | p42/44 MAPK (T202/Y204) phosphorylation (p42/44 MAPK (T202/Y204)) | SRC-1 binding/recruitment to ERα [5] | E2-induced tumour growth by E2 alone [6] | Akt (S473) phosphorylation (Akt (S473))
1 | CC/C(=C(\c1ccccc1)c1ccc(OCCN(C)C)cc1)c1ccccc1 [tamoxifen] | enhanced in response to tamoxifen alone | significant reduction in BIG3 expression at both the transcriptional and protein levels in a dose-dependent manner | 0.91 | population in the G1 phase increased |  |  |  |  |  |  |  | 
2 | C[C@]12CC[C@@H]3c4ccc(O)cc4CC[C@H]3[C@@H]1CC[C@@H]2O [E2, 17-estradiol] |  |  | 0.17 | population of cells in the G2/M phase increased | clearly increased in response to E2 stimulation | significantly upregulated in MCF-7 cells in a time-dependent manner | robust luciferase activity | recruitment of ERα and the co-activator SRC-1 was observed | clearly increased in a time-dependent manner | recruited SRC-1 to ERα | induced time-dependent growth of KPL-3C and MCF-7 tumours | clearly increased in a time-dependent manner

Reference: paper PMC3791465 (Nature Communications, 2013)
